A selection: hits, their analogues and other compounds. The true share with any hit is near 2.5%.
EP2 antag: blocks the human prostaglandin E2 receptor EP2 | P43116 | C6 glioma cells expressing human EP2, cAMP TR-FRET; cells stimulated with saturating PGE2 | inhibition, % at 25 µM | 0.52% of 260,000 active | AID 1422;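 active = percent inhibition above 40 after rounding to a whole number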;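 note: rat C6 glioma host cells with rolipram phosphodiesterase inhibitor present; the protocol text gives 20 µM as final concentration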
Target sequence (P43116 whole entry, looked up): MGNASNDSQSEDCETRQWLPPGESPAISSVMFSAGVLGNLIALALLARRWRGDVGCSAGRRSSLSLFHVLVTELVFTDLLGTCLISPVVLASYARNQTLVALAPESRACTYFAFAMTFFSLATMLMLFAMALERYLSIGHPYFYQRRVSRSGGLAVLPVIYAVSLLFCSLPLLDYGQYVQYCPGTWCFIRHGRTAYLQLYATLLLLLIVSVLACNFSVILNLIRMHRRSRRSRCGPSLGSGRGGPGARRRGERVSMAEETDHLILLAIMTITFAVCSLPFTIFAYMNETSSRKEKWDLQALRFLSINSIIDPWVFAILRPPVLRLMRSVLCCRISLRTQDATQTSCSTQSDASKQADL
EP2 mod: EP2 receptor (human) modulation; 0.83% of 260,000 active; EP2-expressing cells, cAMP HTRF FRET, PGE2 co-stimulation; P43116; induction, % at 25 µM; AID 940;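 active = compounds whose cAMP rise, as percent of the full-agonist control response, exceeds 60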;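 note: rat C6 glioma line stably carrying human EP2 under a CMV promoter; the protocol text gives 20 µM as final concentration; 100% = response of wells given 1 µM PGE2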
TbHK1 inh: T. brucei hexokinase 1 inhibition. recombinant TbHK1, G6PDH-coupled NADH A340. inhibition, % at 10 µM. 0.11% of 220,000 active;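 active = inhibition of 50% or more in the single-dose primary screen; inactive = inhibition below 50%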
PHOSPHO1 inh: PHOSPHO1 (human) inhibition; Q8TCT1; 1.1% of 290,000 active; recombinant PHOSPHO1, absorbance phosphatase assay; inhibition, % at 13.3 µM; in the data active = inhibition above about 60%
HKDC1 inh: blocks human hexokinase HKDC1 activity. recombinant HKDC1, G6PDH/diaphorase resazurin coupled fluorescence. 0.16% of 340,000 active. Q2TB90. inhibition, % at 20 µM;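 active = inhibition above about 35% when tested at 20 µM, limit read from the data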;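 note: plate controls were DMSO wells with enzyme for no effect and DMSO wells lacking enzyme for full effect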
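Assay system: recombinant HKDC1 hexokinase; detection: coupled resazurin fluorescence, excitation 525 nm, emission 613 nm; benchmarks: DMSO-plus-enzyme-mix negative control, buffer-substituted positive control; compound dosing: single 20 µM dose; schedule: 90 min at room temperature in dark; also added: glucose plus 1 mM ATP as hexokinase substrates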
PfGluPho inh: PfG6PD (Plasmodium falciparum) enzyme inhibition; PfGluPho enzyme, NADPH resazurin-diaphorase fluorescence; inhibition, % at 20 µM; 0.78% of 350,000 active;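 active = inhibition reaching at least a set limit at 20 µM in the primary screen, cut at about 59% in these data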;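 note: 0% = DMSO wells with substrate and 100% = DMSO wells lacking glucose-6-phosphate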
Starred values were filed as active, the others as inactive; . = no result given.

SMILES	EP2 antag	EP2 mod	TbHK1 inh	PHOSPHO1 inh	HKDC1 inh	PfGluPho inh
CC(Cc1ccccc1)NCc1ccccc1O (stereo not given)	4	5	3	16	-1	7
O=C1NC(=O)N(Cc2ccc(F)cc2)C(=O)/C1=C/c1cccs1	93*	-65	-2	-3	12	54
O=C(O)C(Oc1nc(=S)[nH]c(=S)[nH]1)(c1ccc(Cl)cc1)c1ccc(Cl)cc1	50*	9	.	.	.	.
C=CCN1C(=O)NC(=O)/C(=C/C=C/c2ccccc2)C1=O	129*	-67	5	18	6	12
O=C1C(Cl)C(CCl)CN1c1cccc(C(F)(F)F)c1 (stereo not given)	14	-42	.	.	.	.
N[C@H](Cc1ccc2oc3cc(=O)c4ccccc4c-3nc2c1)C(=O)O	68*	-18	.	.	.	.
CCCCn1c(=O)c(C(=O)NCc2ccccc2)c(O)c2ccccc21	.	.	.	45	-7	-8
C[C@H]1CC[C@]2(NC1)O[C@H]1C[C@H]3[C@H]4CC=C5C[C@@H](O)CC[C@]5(C)[C@@H]4CC[C@]3(C)[C@H]1[C@@H]2C	58*	7	.	.	.	.
O=[As](O)(O)c1ccc(Cc2ccc([As](=O)(O)O)cc2)cc1	93*	-37	.	.	.	.
Cc1cccc(N2C(=O)NC(=O)/C(=C\C=C\c3ccco3)C2=O)c1	44*	-109	-7	-29	4	44
CCCCn1c(=O)c(C(=O)NCc2ccncc2)c(O)c2ccccc21	17	63*	0	1	-3	-28
CC(=O)C1CCC2C3CCC4CC(O)CCC4(C)C3CCC12C (stereo not given)	.	.	.	.	0	5
CCN(CCN(C)C)C(=O)Cc1c(C)nc(-c2ccccc2)nc1OC	5	-59	.	.	.	.
CCCOc1c(CN2C3CCC2CC(O)(c2ccc(F)cc2)C3)cccc1OC (stereo not given)	7	-26	.	.	.	.
C[C@@H]1CC[C@@H]2N(C1)C[C@@H]1[C@](O)([C@H](O)C[C@]3(O)[C@H]4CC[C@@H]5[C@]6(O)O[C@@]4(C[C@@]13O)[C@@]5(C)CC[C@H]6O)[C@@]2(C)O	48*	11	.	.	.	.
O=C1NC(=O)N(Cc2ccccc2)C(=O)/C1=C\C=C\c1ccco1	63*	-65	2	-15	19	31
CN1CCN(CC(C)(C)CN2C3CCC2CC(O)(c2ccccc2F)C3)CC1 (stereo not given)	0	-21	.	.	.	.
COC(=O)[C@@H]1c2cc3c(c(O)c2[C@@H](O)C[C@]1(C)O)C(=O)c1c(O)cc2c(c1C3=O)O[C@H]1O[C@]2(C)[C@@H](O)[C@H](N(C)C)[C@H]1O	49*	19	.	.	.	.
O=C(C[C@H](c1ccccc1)c1c(O)c2ccccc2oc1=O)c1ccccc1	46*	12	.	.	.	.
CC(C)[C@H]1CN(Cc2ccco2)CCN1C(=O)Cc1nn(C(C)C)c(=O)c2ccccc12	.	-17	.	.	.	.
O=C1N[C@]2(CN3CCC2CC3)C(=O)N1CN(Cc1ccccc1)c1ccccc1	54*	8	.	.	.	.
CC1(C)CC(=N[N-]C(N)=[SH+])CC(C)(C)N1.CC1(C)CC(=N[N-]C(N)=[SH+])CC(C)(C)N1.[Ni]	51*	-6	.	.	.	.
CC(C)c1ccc(C(c2c(O)c3ccccc3oc2=O)c2c(O)c3ccccc3oc2=O)cc1	70*	-11	.	.	.	-43
CCc1[nH]c2ccc(C(=O)N3CCC(C(C)=O)(c4ccccc4)CC3)cc2c1C	5	-58	.	.	.	.
C[C@]12CC[C@@H]3[C@H](CCC4=CC(=O)CC[C@]43C)[C@]1(O)CC[C@@]2(O)C(=O)CO	55*	-3	.	.	.	.
SMILES	EP2 antag	EP2 mod	TbHK1 inh	PHOSPHO1 inh	HKDC1 inh	PfGluPho inh
CN(C(=O)CN1C2CCC1CC(O)(c1ccccn1)C2)C1CCCCC1 (stereo not given)	.	3	.	.	.	.
CCOC(=O)CC1=C(C(=O)OCC)C2(C(=O)N(C)c3ccccc32)C(C#N)=C(N)O1 (stereo not given)	9	-4	.	.	.	.
O=C1NC(=O)N(CCc2ccc(F)cc2)C(=O)/C1=C\C=C\c1ccccc1	12	-18	-13	-17	21	3
COC(=O)c1c(C)n(Cc2ccco2)c2ccc(O)cc12	6	4	-7	-48	5	-8
C[N+](C)(C)CC1Cc2ccccc2O1 (stereo not given)	5	-8	.	.	.	.
Nc1ccc([As](=O)(O)O)cc1	16	33	-2	8	-3	1
CC1CC(C)CN(C(=O)CN2C3CCC2CC(O)(c2nccn2C)C3)C1 (stereo not given)	.	1	.	.	.	.
C[C@]12CCC3C(CC[C@H]4C[C@@H](O)CC[C@]34C)C1CCC2=O (stereo not given in full)	42*	-37	.	.	-1	-1
